The target in data set [1] is T1, Neutrophil elastase (Homo sapiens) (UniProt P08246).
T1 sequence (whole entry): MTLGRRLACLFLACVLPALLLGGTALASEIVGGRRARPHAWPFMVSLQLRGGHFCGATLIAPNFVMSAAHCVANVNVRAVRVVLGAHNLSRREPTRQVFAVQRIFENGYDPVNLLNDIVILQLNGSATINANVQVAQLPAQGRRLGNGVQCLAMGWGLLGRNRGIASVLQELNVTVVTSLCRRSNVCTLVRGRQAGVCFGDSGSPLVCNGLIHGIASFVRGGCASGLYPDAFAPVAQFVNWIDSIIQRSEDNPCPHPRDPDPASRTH

The nature of data set [2]: Half-life value of the compound. Type of data set: ADME. The procedure, abridged: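 Chemical stability: compound dissolved at 1 mg/mL in 0.5 M MOPS, pH 8.0, held at 25 °C in capped vial; aliquots quenched in 2% aqueous TFA and analysed by reverse-phase HPLC over one to two half-lives. Peak areas fit to first-order decay F(t)=A/2^(t/t1/2) to give t1/2.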
Data set [3] deals with Cricetinae gen. sp. The data set is described as follows: Compound was evaluated in vivo for inhibition of HLE-induced hemorrhage in hamster lung at 100 microg, 30 min after administration prior to HLE. Type of data set: functional, Cricetulus griseus. The procedure, abridged: (§1)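 Hamster, intratracheal dosing of compound (per animal) 30 min before IT instillation of 50 μg HLE (50 units in Experimental); hemorrhage read 3 h later: lungs lavaged with saline, hemoglobin in lavage measured at 414 nm. Percent inhibition from drug-treated vs vehicle-treated hemorrhage; three animals per dose and time. Titration at 100, 30, 10, 3 μg/animal gives ED50.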

In data set [4] the test system is Cricetinae gen. sp. The data set is described as follows: Compound was evaluated in vivo for inhibition of HLE-induced hemorrhage in hamster lung at 200 microg, 3h after administration prior to HLE. In kind it is functional, Cricetulus griseus. Summed up:
(§2)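 Hamster duration protocol: 200 μg/animal given intratracheally 60, 120, 180 or 240 min before IT HLE instillation; hemorrhage scored after 3 h as hemoglobin (414 nm) in saline lung lavage, relative to vehicle-treated animals; three animals per point. T50 taken as time at which 50% inhibition is still obtained.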

Data set [5] deals with Cricetinae gen. sp. The data set is described as follows: Compound was evaluated in vivo for inhibition of HLE-induced hemorrhage in hamster lung at 200 microg, 2 hr after administration prior to HLE. In kind it is functional, Cricetulus griseus. The procedure, abridged: as §2
The subject of data set [6] is Cricetinae gen. sp. The data set is described as follows: Compound was evaluated in vivo for inhibition of HLE-induced hemorrhage in hamster lung at 200 microg, 4 hr after administration prior to HLE. In kind it is functional, Cricetulus griseus. The procedure, abridged: as §2
Data set [7] deals with Cricetinae gen. sp. Kind of data set: Compound was evaluated in vivo for inhibition of HLE-induced hemorrhage in hamster lung at 30microg, 30 min after administration prior to HLE. Type of data set: functional, Cricetulus griseus. Summed up:
as §1

The test system of data set [8] is Cricetinae gen. sp. Kind of data set: Compound was evaluated in vivo for inhibition of HLE-induced hemorrhage in hamster lung at 200 microg, 1 hr after administration prior to HLE. Type of data set: functional, Cricetulus griseus. The procedure, abridged: as §2
For data set [9], the system named is Cricetinae gen. sp. Kind of data set: Compound was evaluated in vivo for inhibition of HLE-induced hemorrhage in hamster lung at 100 microg 30 min after administration prior to HLE. In kind it is functional, Cricetulus griseus. Summed up:
as §1

The subject of data set [10] is Cricetinae gen. sp. The data set is described as follows: Inhibitory activity against Human Leukocyte Elastase by Lung Hemorrhage assay (Effective dose at 15 microg). Type of data set: functional, Cricetulus griseus.
The test system of data set [11] is Cricetinae gen. sp. Kind of data set: Compound was evaluated in vivo for inhibition of HLE-induced hemorrhage in hamster lung at 200 microg 2 hr after administration prior to HLE. In kind it is functional, Cricetulus griseus. Summed up: as §2
Data set [12] deals with Cricetinae gen. sp. The data set is described as follows: Compound was evaluated in vivo for inhibition of HLE-induced hemorrhage in hamster lung at 200 microg 1 hr after administration prior to HLE. Type of data set: functional, Cricetulus griseus. The procedure, abridged: as §2
In data set [13] the test system is Cricetinae gen. sp. Kind of data set: Compound was evaluated in vivo for inhibition of HLE-induced hemorrhage in hamster lung at 10 ug 30 min after administration prior to HLE. Type of data set: functional, Cricetulus griseus. Summed up:
as §1

The subject of data set [14] is Cricetinae gen. sp. Kind of data set: Inhibitory activity against Human Leukocyte Elastase by Lung Hemorrhage assay (at 30 min). In kind it is functional, Cricetulus griseus. Summed up: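 Hamster, intratracheal: test compound 100 μg/animal given 30 min before IT instillation of HLE (50 μg; text also says 50 units). Hemorrhage read 3 h after HLE: lungs lavaged with saline, hemoglobin measured at 414 nm. Percent inhibition from hemorrhage in drug-treated vs vehicle-treated animals; mean of three animals per dose and time.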

For data set [15], the system named is Cricetinae gen. sp. Kind of data set: Compound was evaluated in vivo for inhibition of HLE-induced hemorrhage in hamster lung at 200 microg 3h after administration prior to HLE. Type of data set: functional, Cricetulus griseus. The procedure, abridged:
as §2

The test system of data set [16] is Cricetinae gen. sp. The data set is described as follows: Compound was evaluated in vivo for inhibition of HLE-induced hemorrhage in hamster lung at 30 ug 30 min after administration prior to HLE. In kind it is functional, Cricetulus griseus. The procedure, abridged: as §1
Data set [17] has as its system Cricetinae gen. sp. Kind of data set: Inhibitory activity against Human Leukocyte Elastase by Lung Hemorrhage assay ( at 200 ug/animal). In kind it is functional, Cricetulus griseus. The procedure, abridged: as §2
Data set [18] addresses T2, Neutrophil elastase (Homo sapiens, UniProt P08246).
T2 sequence (P08246 whole entry): T1 sequence (whole entry)
The data set is described as follows: Inhibitory activity against Human Leukocyte Elastase.

For data set [19], the system named is Cricetinae gen. sp. Kind of data set: Compound was evaluated in vivo for inhibition of HLE-induced hemorrhage in hamster lung at 200 microg 4 hr after administration prior to HLE. Type of data set: functional, Cricetulus griseus. The procedure, abridged: as §2
For data set [20], the target named is T2, Neutrophil elastase. The data set is described as follows: In vitro inhibitory activity against human leukocyte elastase.
Data set [21] has as its system Cricetinae gen. sp. Kind of data set: Compound was evaluated in vivo for inhibition of HLE-induced hemorrhage in hamster lung at 10microg, 30 min after administration prior to HLE. In kind it is functional, Cricetulus griseus. The procedure, abridged:
as §1

Data set [22] deals with Cricetinae gen. sp. Kind of data set: Compound was evaluated in vivo for inhibition of HLE-induced hemorrhage in hamster lung at 100 microg 30 min after administration. Type of data set: functional, Cricetulus griseus. The procedure, abridged:
as §1

Data set [23] concerns Cricetinae gen. sp. The data set is described as follows: Compound was evaluated in vivo for inhibition of HLE-induced hemorrhage in hamster lung at 3 ug 30 min after administration prior to HLE. In kind it is functional, Cricetulus griseus. Summed up: as §1

The structures appear in SMILES notation.

A word on the half-life: it is the time in which the quantity being followed falls by half. A lower half-life goes with rapid decline. Regarding `CO[C@H]1C(=O)N2C(C(=O)N3CCCC3)=C(COC(C)=O)CS(=O)(=O)[C@H]12`, the k obs / 1 in data set [1] worked out at 27000 M⁻¹ s⁻¹. The same compound gave a half-life in data set [2] of 16 h.

`CO[C@H]1C(=O)N2C(C(=O)N(C)Cc3ccccc3)=C(COC(=O)c3ccc(C(=O)O)cc3)CS(=O)(=O)[C@H]12` showed a k obs / 1 in [1] of 10000 M⁻¹ s⁻¹.

The term Inhibition denotes the relative decrease from the control value, in per cent. Regarding `CO[C@H]1C(=O)N2C(C(=O)N(C)CC(=O)O)=C(COC(=O)c3ccccc3)CS(=O)(=O)[C@H]12`, the Inhibition in the data set with Cricetinae gen. sp. [3] is given as 87%; in the data set on Cricetinae gen. sp. [4], 38%; in the data set on Cricetinae gen. sp. [5], 58%; with Cricetinae gen. sp. [6], 5%; in the data set on Cricetinae gen. sp. [7] it was 58%; in the data set on Cricetinae gen. sp. [8], 88%. This compound also displayed a k obs / 1 in data set [1] of 600 M⁻¹ s⁻¹.

Usually IC50 stands for the point on the concentration scale where inhibition reaches its midpoint. Turning to `CO[C@H]1C(=O)N2C(C(=O)N3CCCC3)=C(CSc3nc(=O)c(=O)[nH]n3C)CS(=O)(=O)[C@H]12`, the Inhibition amounted to 95% in the data set on Cricetinae gen. sp. [9]; 87% in the data set on Cricetinae gen. sp. [11]; 88% in the data set on Cricetinae gen. sp. [12]; 30% with Cricetinae gen. sp. [13]; 64% with Cricetinae gen. sp. [15]; 60% with Cricetinae gen. sp. [16]. Also, the Inhibition with Cricetinae gen. sp. [19] was determined as 50%. Also, the ED50 came to 30 µg with Cricetinae gen. sp. [10] and 20 µg in the data set with Cricetinae gen. sp. [14]. Besides, in data set [1], the k obs / 1 turned out to be 13400 M⁻¹ s⁻¹. For the same compound, in data set [2], the half-life was 20 h. In the data set on Cricetinae gen. sp. [17], this compound displayed a T50 of 240 min. Also, the IC50 at Neutrophil elastase [18] turned out to be 2000 nM.

In data set [1], `CO[C@H]1C(=O)N2C(C(=O)N3CCC(C(=O)O)C3)=C(COC(C)=O)CS(=O)(=O)[C@H]12` (stereo partly specified) came in with a k obs / 1 of 1900 M⁻¹ s⁻¹.

One may read the Ki as the equilibrium dissociation constant of an inhibitor or competing ligand from its target. The low end stands for higher affinity, the high end for lower affinity. Consider `CO[C@H]1C(=O)N2C(C(=O)N3CCC[C@@H]3C(=O)O)=C(COC(C)=O)CS(=O)(=O)[C@H]12`, for which, on Neutrophil elastase [20], affinity was put at a Ki of 3400 nM. The half-life in data set [2] was less than 5 h.

In [1], `CO[C@H]1C(=O)N2C(C(=O)N3CCC(O)C3)=C(COC(C)=O)CS(=O)(=O)[C@H]12` (stereo partly specified) registered a k obs / 1 of 12000 M⁻¹ s⁻¹.

Take `CO[C@H]1C(=O)N2C(C(=O)N(C)CC(=O)N(C)CCC(=O)O)=C(COC(C)=O)CS(=O)(=O)[C@H]12`: the values for the Inhibition in the data set on Cricetinae gen. sp. [3], with Cricetinae gen. sp. [21] and with Cricetinae gen. sp. [7] were 86%, 35% and 77%, respectively. In data set [1], this compound returned a k obs / 1 of 700 M⁻¹ s⁻¹.

The compound `CC[C@H]1C(=O)N2C(C(=O)N(C)CC(=O)O)=C(COC(C)=O)CS(=O)(=O)[C@H]12` registered a k obs / 1 in data set [1] of 30 M⁻¹ s⁻¹. In data set [2], this compound came in with a half-life greater than 50 h.

Regarding `CC[C@H]1C(=O)N2C(C(=O)OCc3ccc(C(=O)O)cc3)=C(COC(C)=O)CS(=O)(=O)[C@H]12`, the Inhibition with Cricetinae gen. sp. [22] is -32%. In [1], this compound returned a k obs / 1 of 5700 M⁻¹ s⁻¹. This compound had a half-life in data set [2] of 40 h.

Regarding `CO[C@H]1C(=O)N2C(C(=O)N3CCCC3C(=O)O)=C(CSc3nc(=O)c(=O)[nH]n3C)CS(=O)(=O)[C@H]12` (stereo partly specified), the Inhibition in the data set with Cricetinae gen. sp. [9] turned out to be 100%; in the data set with Cricetinae gen. sp. [13], 80%; with Cricetinae gen. sp. [23] it was 61%; in the data set on Cricetinae gen. sp. [16] it was 86%. Further, the inhibition constant Ki on Neutrophil elastase [20] was found to be 250 nM. In addition, in data set [2], the half-life is 46 h.

Consider `CO[C@H]1C(=O)N2C(C(=O)N(C)CC(=O)OC(C)(C)C)=C(CSc3nnnn3CC(=O)O)CS(=O)(=O)[C@H]12`, for which the Inhibition amounted to 91% with Cricetinae gen. sp. [9], 20% in the data set with Cricetinae gen. sp. [13] and 59% with Cricetinae gen. sp. [16]. In [1], the k obs / 1 is 20500 M⁻¹ s⁻¹.

(Values after ChEMBL document CHEMBL1125311, “Inhibition of human leukocyte elastase. 4. Selection of a substituted cephalosporin (L-658,758) as a topical aerosol” (J Med Chem, 1992).)
